Measurements published in ChEMBL document CHEMBL4007408, “Identification of Novel Triazole-Based Nicotinamide Phosphoribosyltransferase (NAMPT) Inhibitors Endowed with Antiproliferative and Antiinflammatory Activity” (J Med Chem, 2017).
pEC50, pIC50: −log10 of the molar value. Active and inactive are the calls of the source. No cut-off for these calls is given here.

Columns and labels:
Fibrosarcoma cell = test: Antitumor activity against mouse fibrosarcoma cells allografted in athymic nu/nu Harlan mouse
[1] = target: Nicotinamide phosphoribosyltransferase (Mus musculus, UniProt Q99KQ4); test: Inhibition of recombinant mouse NAMPT expressed in bacterial expression system using nicotinamide as substrate after 1 hr by fluorescence based NMNAT-3 enzyme coupled assay; settings: read-out: IC50
Nicotinamide phosphoribosyltransferase (Mus musculus, UniProt Q99KQ4), sequence (Q99KQ4 whole entry): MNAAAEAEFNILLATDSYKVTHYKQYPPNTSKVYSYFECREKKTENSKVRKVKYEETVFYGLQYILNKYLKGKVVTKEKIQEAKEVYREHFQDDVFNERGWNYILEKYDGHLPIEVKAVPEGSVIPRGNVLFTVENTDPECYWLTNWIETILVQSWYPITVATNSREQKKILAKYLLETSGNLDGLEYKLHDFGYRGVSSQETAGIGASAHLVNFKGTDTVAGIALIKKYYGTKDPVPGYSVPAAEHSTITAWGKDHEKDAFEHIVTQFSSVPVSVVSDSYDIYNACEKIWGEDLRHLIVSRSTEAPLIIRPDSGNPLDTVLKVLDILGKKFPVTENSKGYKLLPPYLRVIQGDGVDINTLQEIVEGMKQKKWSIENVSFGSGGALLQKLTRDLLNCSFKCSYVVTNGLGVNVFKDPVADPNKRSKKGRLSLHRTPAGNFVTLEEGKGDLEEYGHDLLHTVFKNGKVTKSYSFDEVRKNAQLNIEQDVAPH

Liver [2] = test: Stability in Wistar Han rat liver microsomes after 60 mins by LC-ESI-MS analysis; format: ADME, microsome; settings: 1 h
[3] = Drug metabolism in human liver microsomes assessed as mixed function oxidase mediated compound cleavage by measuring compound remaining after 60 mins in presence of NADPH-regenerating system by LC-UV analysis; format: ADME; settings: read-out: Stability
Outline: (§1)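 Substrate at 50 μM final, with rat or human liver microsomes at 1.0 mg/ml protein, in 50 mM Tris-HCl pH 7.4. Mix held 3.3 mM MgCl2, 1% acetonitrile and an NADPH-regenerating system (1.3 mM β-NADP, 3.3 mM glucose 6-phosphate, 0.4 U/ml G6PDH). Shaken 60 min at 37 °C, stopped with ice-cold acetonitrile. LC-UV gave % residual substrate versus a no-microsome control, mean of two replicates.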

Mus musculus [4] = test: In vivo inhibition of NAMPT in DNBS-induced BALB/c mouse colitis model assessed as reduction in mucosal congestion at 20 mg/kg, ip bid administered for 3 days post DNBS challenge; format: functional, organism-based
A2780 [5] = test: Antitumor activity against human A2780 cells xenografted in athymic nu/nu Harlan mouse assessed as reduction in tumor growth at 10 mg/kg, ip bid administered for 8 consecutive days; format: functional, organism-based
[6] = Drug metabolism in human liver microsomes assessed as mixed function oxidase mediated compound degradation after 60 mins in presence of NADPH-regenerating system by LC-UV analysis; format: ADME; settings: 1 h; outline: as §1
Mus musculus [7] = test: Drug metabolism in athymic Nu/Nu Harlan mouse blood assessed as N-oxide metabolite formation at 10 mg/kg, iv administered as single dose up to 24 hrs by LC-ESI-MS analysis; format: ADME, organism-based; settings: in vivo
[8] = target: Nicotinamide phosphoribosyltransferase (Homo sapiens, UniProt P43490); test: Inhibition of NAMPT in human Jurkat T cells assessed as reduction in NAD levels; format: cell-based
Nicotinamide phosphoribosyltransferase (Homo sapiens, UniProt P43490), sequence (P43490 whole entry): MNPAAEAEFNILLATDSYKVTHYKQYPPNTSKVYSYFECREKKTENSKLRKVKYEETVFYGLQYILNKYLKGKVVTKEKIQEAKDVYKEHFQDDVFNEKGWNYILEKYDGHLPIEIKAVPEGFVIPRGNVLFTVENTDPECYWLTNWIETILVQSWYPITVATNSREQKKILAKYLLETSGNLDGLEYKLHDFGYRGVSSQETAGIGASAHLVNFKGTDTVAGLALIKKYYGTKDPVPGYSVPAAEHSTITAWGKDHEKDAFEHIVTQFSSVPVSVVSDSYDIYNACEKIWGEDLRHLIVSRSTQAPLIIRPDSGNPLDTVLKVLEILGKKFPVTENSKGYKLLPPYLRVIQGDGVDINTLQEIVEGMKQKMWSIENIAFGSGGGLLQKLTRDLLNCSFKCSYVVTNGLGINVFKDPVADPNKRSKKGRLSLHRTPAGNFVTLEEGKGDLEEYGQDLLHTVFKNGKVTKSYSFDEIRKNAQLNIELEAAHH

[9] = AUC in athymic Nu/Nu Harlan mouse at 10 mg/kg, iv administered as single dose up to 24 hrs by LC-ESI-MS analysis; format: ADME, organism-based; set-up: time < 24 hr, dose 10 mg/kg, route intravenous; settings: in vivo
Mus musculus [10] = test: In vivo inhibition of NAMPT in DNBS-induced BALB/c mouse colitis model assessed as reduction in loss of body weight at 20 mg/kg, ip bid administered for 3 days post DNBS challenge; format: functional, organism-based
Mus musculus [11] = test: Downregulation of NAMPT expression in DNBS-induced BALB/c mouse colitis model at 20 mg/kg, ip bid administered for 3 days post DNBS challenge by Western blot analysis; format: functional, organism-based
Mus musculus [12] = test: In vivo inhibition of NAMPT in DNBS-induced BALB/c mouse colitis model assessed as reduction in hemorrhagic ulcerations at 20 mg/kg, ip bid administered for 3 days post DNBS challenge; format: functional, organism-based
Mus musculus [13] = test: Antiinflammatory activity of DSS-induced […] mouse colitis model assessed as disease activity index at 20 mg/kg administered daily for 7 days post DSS challenge (reference value: 6); format: functional
Mus musculus [14] = test: Antiinflammatory activity of DSS-induced […] mouse colitis model assessed as improved general condition at 20 mg/kg administered daily for 7 days post DSS challenge; format: functional, organism-based
Mus musculus [15] = test: Antiinflammatory activity of DSS-induced […] mouse colitis model assessed as reduction in loss of body weight at 20 mg/kg administered daily for 7 days post DSS challenge; format: functional, organism-based
Liver [16] = test: Drug metabolism in human liver microsomes assessed as pyridine N-oxidation after 60 mins in presence of NADPH-regenerating system by LC-UV analysis; format: ADME, microsome; settings: 1 h
Outline: (§2)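 Metabolites were characterized by LC-ESI-MSn on supernatants of 60 min, 37 °C incubations. Each used 50 μM substrate with rat or human liver microsomes (1.0 mg/ml protein) in 50 mM Tris-HCl pH 7.4 with 3.3 mM MgCl2, 1% acetonitrile and an NADPH-regenerating system. Reactions were quenched with cold acetonitrile and centrifuged.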

Liver [17] = test: Stability in human liver microsomes after 60 mins by LC-ESI-MS analysis; format: ADME, microsome; settings: 1 h
Mus musculus [18] = test: In vivo inhibition of NAMPT in DNBS-induced BALB/c mouse colitis model assessed as reduction in erosion at 20 mg/kg, ip bid administered for 3 days post DNBS challenge; format: functional, organism-based
[19] = Drug metabolism in Wistar Han rat liver microsomes assessed as mixed function oxidase mediated compound cleavage by measuring compound remaining after 60 mins in presence of NADPH-regenerating system by LC-UV analysis; format: ADME; settings: read-out: Stability; outline: as §1
Mus musculus [20] = test: Toxicity in athymic nu/nu Harlan mouse xenografted with human A2780 cells assessed as body weight loss at 10 mg/kg, ip bid administered for 8 consecutive days measured through out study; format: organism-based; settings: in vivo
[21] = Drug metabolism in Wistar Han rat liver microsomes assessed as mixed function oxidase mediated compound degradation after 60 mins in presence of NADPH-regenerating system by LC-UV analysis; format: ADME; settings: 1 h; outline: as §1
Mus musculus [22] = test: In vivo inhibition of NAMPT in DNBS-induced BALB/c mouse colitis model assessed as reduction in neutrophil infiltration by measuring myeloperoxidase levels at 20 mg/kg, ip bid administered for 3 days post DNBS challenge by ELISA; format: functional, organism-based
SH-SY5Y = test: Cytotoxicity against human SH-SY5Y cells assessed as reduction in cell viability after 56 hrs by MTT assay; format: functional, cell-based; settings: Homo sapiens, SH-SY5Y, 56 h; read-out: EC50
A2780 [23] = test: Cytotoxicity against human A2780 cells assessed as reduction in cell viability; format: functional, cell-based
Liver [24] = test: Drug metabolism in Wistar Han rat liver microsomes assessed as pyridine N-oxidation after 60 mins in presence of NADPH-regenerating system by LC-UV analysis; format: ADME, microsome; settings: 1 h; outline: as §2
Mammary cancer cell = test: Antitumor activity against mouse mammary cancer cells allografted in athymic nu/nu Harlan mouse
[25] = Apparent aqueous solubility of the compound; format: physicochemical; settings: buffer
Outline: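 Kinetic solubility was measured by filtration. Compound from a 10 mM DMSO stock was diluted in PBS pH 7.4 to nominal 500 and 200 μM, shaken 90 min at room temperature and filtered. Filtrate was diluted 4:1 with acetonitrile and absorbance read at 260/280 nm. Concentration came from a calibration curve (3.13–500 μM in 80:20 PBS/acetonitrile, 5% DMSO; r2 >0.85) × 1.25. Run in duplicate.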

[26] = Volume of distribution in athymic Nu/Nu Harlan mouse at 10 mg/kg, iv administered as single dose up to 24 hrs by LC-ESI-MS analysis; format: ADME, organism-based; settings: in vivo
Mus musculus [27] = test: Antiinflammatory activity of DSS-induced […] mouse colitis model assessed as reduction in neutrophil infiltration by measuring myeloperoxidase levels at 20 mg/kg administered daily for 7 days post DSS challenge by ELISA; format: functional, organism-based
[28] = Half life in athymic Nu/Nu Harlan mouse at 10 mg/kg, iv administered as single dose up to 24 hrs by LC-ESI-MS analysis; format: ADME, organism-based; settings: in vivo
Mus musculus [29] = test: Antiinflammatory activity of DSS-induced […] mouse colitis model assessed as reversion of changes in colon length at 20 mg/kg administered daily for 7 days post DSS challenge; format: functional, organism-based
[30] = Clearance in athymic Nu/Nu Harlan mouse at 10 mg/kg, iv administered as single dose up to 24 hrs by LC-ESI-MS analysis; format: ADME, organism-based; settings: in vivo

In the case of `c1ccc(-c2ccccc2OCCCCCCn2cc(-c3cccnc3)nn2)cc1`, the Activity (Fibrosarcoma cell) was “Active”, the pIC50 [1] was 8.42 and the Stability (Liver [2]) was “Stable”. For the same compound, the remaining at 1 h [3] was 49%, the inhibition (Mus musculus [4]) was “Active” and the inhibition (A2780 [5]) was “Active”. The Drug metabolism [6] was “Metabolite_Detected”, the Drug metabolism (Mus musculus [7]) was “Metabolite_Notdetected” and the pIC50 [8] was 8.17. For the same compound, the AUC at 24 h [9] was 859 ng·h/mL, the inhibition (Mus musculus [10]) was “Active” and the inhibition (Mus musculus [11]) was “Active”. For the same compound, the inhibition (Mus musculus [12]) was “Active”, the Activity_index (Mus musculus [13]) was 2.5 and the Activity (Mus musculus [14]) was “Active”. For the same compound, the Activity (Mus musculus [15]) was “Active”, the Drug metabolism (Liver [16]) was “Metabolite_Detected” and the Stability (Liver [17]) was “Stable”. For the same compound, the inhibition (Mus musculus [18]) was “Active”, the remaining at 1 h [19] was 31% and the Activity (Mus musculus [20]) was “Non-Toxic”. For the same compound, the Drug metabolism [21] was “Metabolite_Detected”, the inhibition (Mus musculus [22]) was “Active” and the pEC50 (SH-SY5Y) was 8.28. The pIC50 (A2780 [23]) was 8.52, the Drug metabolism (Liver [24]) was “Metabolite_Detected” and the Activity (Mammary cancer cell) was “Active”. The solubility [25] was “Insoluble”, the Vd [26] was 31.8 L/kg and the Activity (Mus musculus [27]) was “Active”. For the same compound, the half-life [28] was 1.89 h, the Activity (Mus musculus [29]) was “Active” and the clearance [30] was 194 mL/min/kg.
